Source: ChEMBL document CHEMBL1629691, “Intrapulmonary pharmacokinetics and pharmacodynamics of micafungin in adult lung transplant patients” (Antimicrob Agents Chemother, 2010)
Numbered stars: 1 amine (or outer) side, 2 acyl side, 3 side chain; on linkers, the order of the positions; unused ones are H or OH. Bridge positions count the residues as written; N and C are the ends. Square brackets hold non-standard residues; d marks the D form. Peptide text beside a SMILES is read from it. * marks the point of attachment. hTyr(3S-OH,4S-OH,3'-OSO3H) = N[C@H](C(=O)O)[C@H](O)[C@@H](O)c1ccc(O)c(OS(=O)(=O)O)c1; Orn(4R-OH,5R-OH) = O=C([C@H](C[C@@H](O)[C@@H](O)N[*:3])N[*:1])[*:2]; Pro(3S-OH,4S-Me) = C[C@H]1CN[C@H](C(=O)O)[C@H]1O; X1 = CCCCCOc1ccc(-c2cc(-c3ccc(C(=O)*)cc3)no2)cc1; Gln(3R-OH) = NC(=O)C[C@@H](O)[C@H](N)C(=O)O; Hyp = O=C(O)[C@@H]1C[C@@H](O)CN1

Key:
[1] = Elimination half life in lung transplant recipient invasive aspergillosis patient at 150 mg, iv QD for 4 consecutive days by HPLC; type: ADME, organism-based; settings: human, in vivo, read-out: beta t1/2 (converted)
Summary of the method: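 Plasma micafungin was measured by HPLC after a 150-mg IV dose in lung transplant recipients. The terminal-phase half-life was derived by model-independent (noncompartmental) analysis of plasma concentrations.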

[2] = Clearance in lung transplant recipient invasive aspergillosis patient at 150 mg, iv QD for 4 consecutive days by HPLC; type: ADME, organism-based; settings: human, in vivo
[3] = Volume of distribution in lung transplant recipient invasive aspergillosis patient at 150 mg, iv QD for 4 consecutive days by HPLC; type: ADME, organism-based; settings: human, in vivo
[4] = Ratio of fCmax in lung transplant recipient invasive aspergillosis patient plasma to MIC90 for Aspergillus fumigatus; type: functional
[5] = Ratio of Cmax in lung transplant recipient invasive aspergillosis patient epithelial lining fluid to MIC90 for Aspergillus fumigatus; type: functional
[6] = Ratio of Cmax in lung transplant recipient invasive aspergillosis patient alveolar cell to MIC90 for Aspergillus fumigatus; type: functional, Pneumocyte
[7] = Ratio of AUC (0 to 24 hrs) in lung transplant recipient invasive aspergillosis patient plasma to MIC90 for Aspergillus fumigatus; type: functional
[8] = Ratio of AUC (0 to 24 hrs) in lung transplant recipient invasive aspergillosis patient epithelial lining fluid to MIC90 for Aspergillus fumigatus; type: functional
[9] = Ratio of AUC (0 to 24 hrs) in lung transplant recipient invasive aspergillosis patient alveolar cell to MIC90 for Aspergillus fumigatus; type: functional, Pneumocyte
[10] = Drug level in epithelial lining fluid of lung transplant recipient invasive aspergillosis patient at 150 mg, iv QD for 4 consecutive days measured after 5 hrs post last dose by HPLC; type: ADME, organism-based; settings: human, read-out: Drug uptake
Summary of the method: (§1)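 150-mg IV micafungin, then bronchoscopy with BAL (20-ml saline aliquots) at the stated time after the dose. Blood was drawn in heparin at the same time. The BAL fluid was spun at 400 × g for 5 min at 4°C; supernatant and cell pellet were frozen at −80°C. Micafungin was measured by solid-phase extraction and C8 HPLC with UV detection at 271.5 nm, using anidulafungin as internal standard.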

[11] = Drug level in lung transplant recipient invasive aspergillosis patient plasma at 150 mg, iv QD for 4 consecutive days measured after 5 hrs post last dose by HPLC; type: ADME, organism-based; settings: human, read-out: Drug uptake; summary of the method: as §1
[12] = Drug level in alveolar cells of lung transplant recipient invasive aspergillosis patient at 150 mg, iv QD for 4 consecutive days measured after 5 hrs post last dose by HPLC; type: ADME, organism-based, Pneumocyte; settings: human, read-out: Drug uptake; summary of the method: as §1
Homo sapiens [13] = experiment: Hepatotoxicity in lung transplant recipient invasive aspergillosis patient assessed as serum creatinine level at 150 mg, iv QD for 4 consecutive days measured post last dose; type: toxicity, organism-based; settings: in vivo
Summary of the method: (§2)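 Serum creatinine, AST, ALT and total bilirubin were recorded from routine clinical laboratory tests before enrolment and again after BAL, at a mean of 10.7 days after infusion.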

Homo sapiens [14] = experiment: Hepatotoxicity in lung transplant recipient invasive aspergillosis patient assessed as serum AST level at 150 mg, iv QD for 4 consecutive days measured post last dose; type: toxicity, organism-based; settings: in vivo; summary of the method: as §2
Homo sapiens [15] = experiment: Hepatotoxicity in lung transplant recipient invasive aspergillosis patient assessed as total bilirubin level at 150 mg, iv QD for 4 consecutive days measured post last dose; type: toxicity, organism-based; settings: in vivo; summary of the method: as §2
[16] = AUC (0 to 24 hrs) in lung transplant recipient invasive aspergillosis patient plasma at 150 mg, iv administered as single dose; type: ADME, organism-based; design: dose 150 mg, time < 24 hr, route intravenous; settings: human
Summary of the method: (§3)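 Single 150-mg IV dose in adult lung transplant recipients. Plasma, ELF (epithelial lining fluid) and alveolar cell concentrations were measured by HPLC at the time of bronchoscopy. AUC0-24 came from a population model: a linear four-compartment model fit to all compartments, with the plasma two-compartment model used for the plasma profile.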

[17] = AUC (0 to 24 hrs) in epithelial lining fluid of lung transplant recipient invasive aspergillosis patient plasma at 150 mg, iv administered as single dose; type: ADME, organism-based; design: time < 24 hr, dose 150 mg, route intravenous; settings: human; summary of the method: as §3
[18] = AUC (0 to 24 hrs) in alveolar cell of lung transplant recipient invasive aspergillosis patient plasma at 150 mg, iv administered as single dose; type: ADME, organism-based, Pneumocyte; design: time < 24 hr, dose 150 mg, route intravenous; settings: human, alveolar cells; summary of the method: as §3
[19] = Ratio of total Cmax to MIC90 in lung transplant recipient invasive aspergillosis patient infected with Aspergillus fumigatus; type: functional
[20] = Drug level in lung transplant recipient invasive aspergillosis patient plasma at 150 mg, iv QD for 4 consecutive days measured after 3 hrs post last dose by HPLC; type: ADME, organism-based; settings: human, read-out: Drug uptake; summary of the method: as §1
[21] = Drug level in lung transplant recipient invasive aspergillosis patient plasma at 150 mg, iv measured after 5 hrs post last dose by HPLC; settings: human, read-out: Drug uptake
Homo sapiens [22] = experiment: Hepatotoxicity in lung transplant recipient invasive aspergillosis patient assessed as serum ALT level at 150 mg, iv measured post last dose; settings: in vivo
[23] = Drug level in alveolar cells of lung transplant recipient invasive aspergillosis patient at 150 mg, iv single dose measured after 5 hrs post dose by HPLC; settings: human, read-out: Drug uptake
[24] = Drug level in epithelial lining fluid of lung transplant recipient invasive aspergillosis patient at 150 mg, iv single dose measured after 5 hrs post dose by HPLC; settings: human, read-out: Drug uptake
[25] = Ratio of drug level in alveolar cell to plasma of lung transplant recipient invasive aspergillosis patient at 150 mg, iv single dose measured after 5 hrs post dose; settings: human, alveolar cells / plasma
[26] = Ratio of drug level in epithelial lining fluid to plasma in lung transplant recipient invasive aspergillosis patient at 150 mg, iv measured after 5 hrs post last dose; settings: human

Question: Which results are given for `CCCCCOc1ccc(-c2cc(-c3ccc(C(=O)N[C@H]4C[C@@H](O)[C@@H](O)NC(=O)[C@@H]5[C@@H](O)[C@@H](C)CN5C(=O)[C@H]([C@H](O)CC(N)=O)NC(=O)[C@H]([C@H](O)[C@@H](O)c5ccc(O)c(OS(=O)(=O)O)c5)NC(=O)[C@@H]5C[C@@H](O)CN5C(=O)[C@H]([C@@H](C)O)NC4=O)cc3)no2)cc1` [MICAFUNGIN] (X1-[Orn(4R-OH,5R-OH)]T[Hyp][hTyr(3S-OH,4S-OH,3'-OSO3H)][Gln(3R-OH)][Pro(3S-OH,4S-Me)]; lactam 1-C)?
Answer: half-life [1]: 12.1 h; clearance [2]: 21.8 mL/min; Vd [3]: 17.6 L; Ratio [4]: 3.2; Ratio [5]: 88.5; Ratio [6]: 1115; Ratio [7]: 5077; Ratio [8]: 923.1; Ratio [9]: 13340; concentration at 5 h [10]: 690 ng/mL; concentration at 5 h [11]: 5380 ng/mL; concentration at 5 h [12]: 53300 ng/mL; Activity (Homo sapiens [13]): 1.11 mg/dL; Activity (Homo sapiens [14]): 28.6 IU/L; Activity (Homo sapiens [15]): 0.74 mg/dL; AUC(0-t) at 24 h [16]: 79200 ng·h/mL; AUC(0-t) at 24 h [17]: 14400 ng·h/mL; AUC(0-t) at 24 h [18]: 208000 ng·h/mL; Ratio [19]: 316; concentration at 3 h [20]: 4930 ng/mL; concentration at 5 h [21]: 4810 ng/mL; Activity (Homo sapiens [22]): 41.6 IU/L; concentration at 5 h [23]: 2840 ng/mL; concentration at 5 h [24]: 710 ng/mL; Kp at 5 h [25]: 0.61; Kp at 5 h [26]: 0.15
